≈ marks a conversion by molar mass, not a printed value.
Experiments:
Plasma = assay: Fraction unbound in human plasma at 10 uM after 4 hrs by LC-MS/MS based rapid equilibrium dialysis method; assay type: ADME, cell-free
Outline: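 Human plasma spiked at 10 μM was dialysed against buffer in a rapid equilibrium dialysis device for 4 h at 37 °C under 5% CO2 (n = 4). Both sides were quantified by LC–MS/MS. Fraction unbound was taken as the buffer concentration divided by the total plasma-side concentration.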

[1] = Drug degradation in human plasma at 10 uM after 4 hrs by LC-MS/MS analysis; assay type: ADME, cell-free; conditions: read-out: Drug degradation
Outline: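 Human plasma containing compound (10 μM, n = 4) was incubated for 4 h at 37 °C under 5% CO2. Concentrations at T0 and at 4 h were measured by LC–MS/MS, and degradation was expressed as a percentage relative to the T0 average.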

in vivo [2] = conditions: Sprague-Dawley, rat, iv, 1 mg/kg
Escherichia coli [3] = assay: In vivo antibacterial activity against Escherichia coli isolate 210737 infected in Kunming mouse systemic infection model assessed as increase in mouse survival administered subcutaneously 0.5 to 4 hrs post infection measured after 48 hrs by Bliss method; assay type: functional; conditions: isolate 210737, sc
Outline: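 Kunming mice, half male and half female, 18–22 g, 5 per group. Lethal systemic infection by intraperitoneal injection of 0.5 mL clinical E. coli 210737 inoculum at 5×10^4 CFU/mL. Given subcutaneously twice, at 0.5 and 4.0 h post-infection, at doses of 0.625 to 20 mg/kg.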

[4] = Volume of distribution in steady state in Sprague-Dawley rat at 1 mg/kg, iv measured up to 180 mins by LC-MS/MS analysis; assay type: ADME, organism-based; conditions: in vivo, read-out: Vdss
Outline: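 Male Sprague-Dawley rats (200–220 g, n = 3 per group) received 1.0 mg/kg iv in water. Blood was taken from the retrobulbar vein at 2, 5, 15, 30, 45, 60, 90 and 180 min. Plasma was quantified by LC–MS/MS, and parameters were derived by noncompartmental analysis of mean plasma concentrations.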

Klebsiella pneumoniae [5] = assay: Antibacterial activity against Klebsiella pneumoniae isolate 212232 after 18 hrs by broth microdilution method; assay type: functional; conditions: isolate 212232, 18 h
Outline: (§1)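 CLSI broth microdilution in Mueller-Hinton broth with 16 mg/L 2,2'-bipyridyl added. Compounds were dissolved in DMSO, or in water for meropenem and ceftizoxime sodium, then serially diluted in growth medium.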

Acinetobacter baumannii = assay: Antibacterial activity against extended spectrum beta-lactamase OXA-23 producing multidrug resistant Acinetobacter baumannii clinical isolates after 18 hrs by broth microdilution method; assay type: functional
Klebsiella pneumoniae [6] = assay: Antibacterial activity against extended spectrum beta-lactamase KPC-2 producing multidrug resistant Klebsiella pneumoniae clinical isolates after 18 hrs by broth microdilution method; assay type: functional; conditions: Klebsiella pneumoniae, 18 h; read-out: MIC
Escherichia coli [7] = assay: Antibacterial activity against Escherichia coli isolate 210737 after 18 hrs by broth microdilution method; assay type: functional; conditions: isolate 210737, 18 h; outline: as §1
in vivo [8] = conditions: Sprague-Dawley, rat, iv, 1 mg/kg; remark: listed apart in the source
Pseudomonas aeruginosa = assay: Antibacterial activity against extended spectrum beta-lactamase IMP-4 producing multidrug resistant Pseudomonas aeruginosa clinical isolates after 18 hrs by broth microdilution method; assay type: functional
[9] = Clearance in Sprague-Dawley rat at 1 mg/kg, iv measured up to 180 mins by LC-MS/MS analysis; conditions: in vivo
Escherichia coli [10] = assay: Antibacterial activity against extended spectrum beta-lactamases producing Escherichia coli clinical isolates after 18 hrs by broth microdilution method; assay type: functional
Klebsiella pneumoniae [11] = assay: In vivo antibacterial activity against multidrug resistant Klebsiella pneumoniae isolate 212232 infected in Kunming mouse systemic infection model assessed as increase in mouse survival at 100 mg/kg, sc administered 0.5 to 4 hrs post infection measured after 48 hrs by Bliss method; assay type: functional; conditions: isolate 212232, sc
Outline: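 Lethal intraperitoneal infection of Kunming mice (mixed sex, 18–22 g, 5 per group) with 0.5 mL MDR K. pneumoniae 212232 at 3×10^6 CFU/mL. The 100 mg/kg dose was given subcutaneously at 0.5 and 4.0 h post-infection. Read-out is the percentage of mice surviving at 48 h after treatment.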

Klebsiella pneumoniae [12] = assay: In vivo antibacterial activity against multidrug resistant Klebsiella pneumoniae isolate 212232 infected in Kunming mouse systemic infection model assessed as increase in mouse survival administered subcutaneously 0.5 to 4 hrs post infection measured after 48 hrs by Bliss method; assay type: functional; conditions: isolate 212232, sc
Outline: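 Kunming mice, half male and half female, 18–22 g, 5 per group. Infected intraperitoneally with 0.5 mL of MDR clinical K. pneumoniae 212232 at 3×10^6 CFU/mL. Subcutaneous doses of 3.125, 6.25, 12.5, 25, 50 and 100 mg/kg were given at 0.5 and 4.0 h post-infection.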

Structure (SMILES)	Fu (Plasma) [%]	metabolised at 4 h, 10 µM [1] [%]	AUC(0-t) at 3 h (in vivo [2]) [ng·h/mL]	ED50 (Escherichia coli [3]) [mg/kg]	Vd [4] [L/kg]	MIC (Klebsiella pneumoniae [5]) [µg/mL]	MIC (Acinetobacter baumannii) [µg/mL]	MIC (Klebsiella pneumoniae [6]) [µg/mL]	MIC (Escherichia coli [7]) [µg/mL]	half-life (in vivo [8]) [min]	MIC (Pseudomonas aeruginosa) [µg/mL]	clearance at 3 h [9] [mL/min/kg]	MIC (Escherichia coli [10]) [µg/mL]	survival at 100 mg/kg (Klebsiella pneumoniae [11]) [%]	ED50 (Klebsiella pneumoniae [12]) [mg/kg]
CC1(C)[C@H](NC(=O)/C(=N\OC(CS(C)(=O)=O)c2cc(=O)c(O)cn2O)c2csc(N)n2)C(=O)N1OS(=O)(=O)O (stereo partly drawn)	64	34	1890	5.32	0.21	0.06 (≈ 0.0983 µM)	0.25 to 2 (≈ 0.409 to 3.28 µM)	0.06 to 2 (≈ 0.0983 to 3.28 µM)	0.06 (≈ 0.0983 µM)	19.8	1 to 32 (≈ 1.64 to 52.4 µM)	9.3			
CC1(C)[C@H](NC(=O)/C(=N\OCc2cc(=O)c(O)cn2O)c2csc(N)n2)C(=O)N1OS(=O)(=O)O	47	12	1710	4.19	0.14	0.25 (≈ 0.482 µM)	0.5 to 64 (≈ 0.964 to 123 µM)	0.25 to 64 (≈ 0.482 to 123 µM)	0.25 (≈ 0.482 µM)		1 to 4 (≈ 1.93 to 7.71 µM)		0.25 to 1 (≈ 0.482 to 1.93 µM)	40	> 100
CC(C)C(O/N=C(\C(=O)N[C@@H]1C(=O)N(OS(=O)(=O)O)C1(C)C)c1csc(N)n1)c1cc(=O)c(O)cn1O (stereo partly drawn)	35	29	1730		0.3	< 0.03	0.125 to 1 (≈ 0.223 to 1.78 µM)		< 0.03		0.25 to 1 (≈ 0.446 to 1.78 µM)				
CC(C)[C@H](O/N=C(\C(=O)N[C@@H]1C(=O)N(OS(=O)(=O)O)C1(C)C)c1csc(N)n1)c1cc(=O)c(O)cn1O	27	23	675		0.36		1 to 2 (≈ 1.78 to 3.57 µM)	0.125 to 1 (≈ 0.223 to 1.78 µM)		15.6	0.125 to 1 (≈ 0.223 to 1.78 µM)	28.5	0.06 to 0.25 (≈ 0.107 to 0.446 µM)		
C[C@@H](O)[C@H]1C(=O)N2C(C(=O)O)=C(S[C@@H]3CN[C@H](C(=O)N(C)C)C3)[C@H](C)[C@H]12 [MEROPENEM]				2.04		> 64	64 (≈ 167 µM)	32 to 64 (≈ 83.4 to 167 µM)	0.125 (≈ 0.326 µM)		32 to 64 (≈ 83.4 to 167 µM)		0.125 to 8 (≈ 0.326 to 20.9 µM)	0	> 100
CSCC(O/N=C(\C(=O)N[C@@H]1C(=O)N(OS(=O)(=O)O)C1(C)C)c1csc(N)n1)c1cc(=O)c(O)cn1O (stereo partly drawn)	32	28	661		0.37		0.125 to 1 (≈ 0.216 to 1.73 µM)			15	0.125 to 1 (≈ 0.216 to 1.73 µM)	26.1			
CC(C)C(O/N=C(\C(=O)N[C@@H]1C(=O)N(OS(=O)(=O)O)C1(C)C)c1nc(N)sc1Cl)c1cc(=O)c(O)cn1O (stereo partly drawn)	23	22	634	6.94	1.41	0.06 (≈ 0.101 µM)	0.06 to 2 (≈ 0.101 to 3.36 µM)	0.06 to 0.5 (≈ 0.101 to 0.84 µM)	1 (≈ 1.68 µM)	90	0.25 to 8 (≈ 0.42 to 13.4 µM)	26.9	0.06 to 1 (≈ 0.101 to 1.68 µM)		
